# Experimental data as given in ChEMBL document CHEMBL4041517 (Eur J Med Chem, 2017).
# Columns and labels:
# [1] = target: T1, Amine oxidase [flavin-containing] B (Homo sapiens, UniProt P27338); assay: Inhibition of recombinant human MAO-B using kynuramine as substrate by fluorescence spectrophotometry
# T1 sequence (P27338 whole entry): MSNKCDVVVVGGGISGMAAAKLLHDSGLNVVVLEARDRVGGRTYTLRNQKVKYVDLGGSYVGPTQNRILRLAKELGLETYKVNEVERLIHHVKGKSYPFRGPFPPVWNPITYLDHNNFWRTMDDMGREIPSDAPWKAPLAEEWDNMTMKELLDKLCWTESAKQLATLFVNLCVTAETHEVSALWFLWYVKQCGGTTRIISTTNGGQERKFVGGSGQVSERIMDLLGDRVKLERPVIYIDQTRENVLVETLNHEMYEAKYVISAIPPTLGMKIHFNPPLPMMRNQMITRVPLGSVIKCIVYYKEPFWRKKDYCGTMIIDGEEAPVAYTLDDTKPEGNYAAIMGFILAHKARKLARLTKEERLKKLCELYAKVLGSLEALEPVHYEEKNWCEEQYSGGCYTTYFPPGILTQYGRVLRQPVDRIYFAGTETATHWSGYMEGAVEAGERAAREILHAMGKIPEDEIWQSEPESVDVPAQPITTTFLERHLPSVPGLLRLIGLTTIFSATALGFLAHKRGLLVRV
# [2] = target: T2, Amine oxidase [flavin-containing] A (Homo sapiens, UniProt P21397); assay: Inhibition of recombinant human MAO-A using kynuramine as substrate by fluorescence spectrophotometry
# T2 sequence (P21397 whole entry): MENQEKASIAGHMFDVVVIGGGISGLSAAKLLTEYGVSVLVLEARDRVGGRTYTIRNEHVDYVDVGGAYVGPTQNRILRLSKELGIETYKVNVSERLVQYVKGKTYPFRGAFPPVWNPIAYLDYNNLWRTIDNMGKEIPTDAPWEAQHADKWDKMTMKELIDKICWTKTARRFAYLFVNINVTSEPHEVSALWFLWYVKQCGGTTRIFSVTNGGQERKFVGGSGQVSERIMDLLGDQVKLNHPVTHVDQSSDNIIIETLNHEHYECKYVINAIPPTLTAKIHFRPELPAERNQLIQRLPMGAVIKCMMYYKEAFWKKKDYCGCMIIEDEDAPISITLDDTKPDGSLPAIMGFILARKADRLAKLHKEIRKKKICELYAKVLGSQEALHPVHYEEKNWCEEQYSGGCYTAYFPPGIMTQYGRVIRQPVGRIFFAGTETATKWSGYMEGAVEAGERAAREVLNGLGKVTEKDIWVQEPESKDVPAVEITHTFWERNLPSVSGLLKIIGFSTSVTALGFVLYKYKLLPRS
# [3] = organism: Homo sapiens; assay: Selectivity index, ratio of IC50 for recombinant human MAO-A to IC50 for recombinant human MAO-B
# In short: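 Ratio of IC50 for MAO-A to IC50 for MAO-B. Each IC50 is the mean of triplicate fluorometric kynuramine-oxidation determinations on the recombinant human enzymes.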
# [4] = target: T1, Amine oxidase [flavin-containing] B; assay: Reversible inhibition of recombinant human MAO-B assessed as residual activity pre-incubated at 4 times IC50 for 15 mins followed by dialysis for 24 hrs and subsequent kynuramine addition measured after 20 mins by fluorescence spectrophotometric analysis relative to untreated control
# In short: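 Recombinant MAO-B is preincubated with inhibitor for 15 min at 37 °C, then dialysed for 24 h at 4 °C. It is then diluted two-fold by adding kynuramine (50 final) and incubated 20 min at 37 °C. 4-Hydroxyquinoline is read fluorometrically. Residual activity is compared with an inhibitor-free dialysed control; triplicates, mean ± SD. (R)-Deprenyl is run the same way.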
# [5] = target: T1, Amine oxidase [flavin-containing] B; assay: Reversible inhibition of recombinant human MAO-B assessed as residual activity pre-incubated at 4 times IC50 for 15 mins followed by kynuramine addition measured after 20 mins by fluorescence spectrophotometric analysis relative to untreated control
# In short: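 Recombinant MAO-B is preincubated with inhibitor for 15 min at 37 °C without dialysis. It is then diluted two-fold by adding kynuramine (50 final) and incubated 20 min at 37 °C. 4-Hydroxyquinoline is measured fluorometrically. Residual rate is compared with control; triplicates, mean ± SD.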
SMILES,IC50 [1] [µM],IC50 [2] [µM],Ratio IC50 [3],Activity [4] [%],Activity [5] [%]
O=[N+]([O-])/C=C/c1cccc(OCc2ccc(F)cc2)c1,0.039,6.46,166,38,37
O=[N+]([O-])/C=C/c1cccc(OCc2cccc(F)c2)c1,0.103,4.2,41,–,–
O=[N+]([O-])/C=C/c1cccc(OCc2ccccc2)c1,0.085,3.65,43,–,–
O=[N+]([O-])/C=C/c1cccc(OCc2ccc(Cl)cc2)c1,0.144,7.59,53,–,–
O=[N+]([O-])/C=C/c1cccc(OCc2cccc(Br)c2)c1,0.262,6.63,25,–,–
O=[N+]([O-])/C=C/c1cccc(OCc2cccc(C(F)(F)F)c2)c1,0.273,8.78,32,–,–
O=[N+]([O-])/C=C/c1cccc(OCc2ccc(C(F)(F)F)cc2)c1,0.106,6.6,62,–,–
Cc1cccc(COc2cccc(/C=C/[N+](=O)[O-])c2)c1,0.565,11.8,21,–,–
O=[N+]([O-])/C=C/c1cccc(OCc2ccc(Br)cc2)c1,> 100,> 100,–,–,–
O=[N+]([O-])/C=C/c1cccc(OCc2cccc(Cl)c2)c1,0.105,3.52,34,–,–
Cc1ccc(COc2cccc(/C=C/[N+](=O)[O-])c2)cc1,0.192,9.36,49,–,–
